The source made the active and inactive calls. No cut-off for these calls is given here.
Experiments:
UO-31 = experiment: Growth inhibition of human UO31 cells; format: functional
Method in brief: (§1)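 Run in the NCI 60-cell-line screen under the standard NCI protocol. Cells were tested at concentrations up to 10^-4 M. Potency was expressed as GI50 (M), taken from the NCI mean-graph data.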

DU-145 = experiment: Growth inhibition of human DU145 cells; format: functional
Method in brief: (§2)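 Tested in the NCI 60-cell-line screen using the standard NCI protocol, with concentrations up to 10^-4 M. Growth inhibition is reported as GI50 (M), taken from the NCI mean graphs.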

MCF7 = experiment: Growth inhibition of human MCF7 cells; format: functional; method in brief: as §2
NCI/ADR-RES = experiment: Growth inhibition of human NCI/ADR-RES cells; format: functional; method in brief: as §2
MDA-MB-231 = experiment: Growth inhibition of human MDA-MB-231 cells; format: functional; method in brief: as §2
[1] = Growth inhibition of human Hs 578T cells; format: functional; method in brief: as §2
MDA-N = experiment: Growth inhibition of human MDA-N cells; format: functional; method in brief: as §2
BT-549 = experiment: Growth inhibition of human BT549 cells; format: functional; method in brief: as §2
Enterococcus faecalis = experiment: Antimicrobial activity against Enterococcus faecalis at 100 ug/ml; format: functional, organism-based
Bacillus subtilis = experiment: Antimicrobial activity against Bacillus subtilis at 100 ug/ml; format: functional, organism-based
Proteus sp. = experiment: Antimicrobial activity against Proteus sp. at 100 ug/ml; format: functional, organism-based
HL-60(TB) = experiment: Growth inhibition of human HL-60(TB) cells; format: functional
Method in brief: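 Run in the NCI 60-cell line panel using the standard NCI protocol. The value is reported as GI50 in molar units, with 10^-4 M the top concentration examined.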

K562 = experiment: Growth inhibition of human K562 cells; format: functional; method in brief: as §2
MOLT-4 = experiment: Growth inhibition of human MOLT4 cells; format: functional; method in brief: as §2
[2] = Growth inhibition of human RPMI8266 cells; format: functional; method in brief: as §1
SR = experiment: Growth inhibition of human SR cells; format: functional; method in brief: as §1
EKVX = experiment: Growth inhibition of human EKVX cells; format: functional; method in brief: as §2
NCI-H23 = experiment: Growth inhibition of human NCI-H23 cells; format: functional; method in brief: as §2
NCI-H322M = experiment: Growth inhibition of human NCI-H322M cells; format: functional; method in brief: as §2
COLO 205 = experiment: Growth inhibition of human COLO205 cells; format: functional; method in brief: as §2
HCT-116 = experiment: Growth inhibition of human HCT116 cells; format: functional; method in brief: as §2
KM12 = experiment: Growth inhibition of human KM12 cells; format: functional; method in brief: as §2
SW-620 = experiment: Growth inhibition of human SW620 cells; format: functional; method in brief: as §1
SF-268 = experiment: Growth inhibition of human SF268 cells; format: functional; method in brief: as §1
SF-295 = experiment: Growth inhibition of human SF295 cells; format: functional; method in brief: as §1
SNB-19 = experiment: Growth inhibition of human SNB19 cells; format: functional; method in brief: as §1
U-251 = experiment: Growth inhibition of human U251 cells; format: functional; method in brief: as §1
LOX IMVI = experiment: Growth inhibition of human LOXIMVI cells; format: functional; method in brief: as §2
M14 = experiment: Growth inhibition of human M14 cells; format: functional; method in brief: as §2
Malme-3M = experiment: Growth inhibition of human MALME-3M cells; format: functional; method in brief: as §2
SK-MEL-28 = experiment: Growth inhibition of human SK-MEL-28 cells; format: functional; method in brief: as §1
UACC-257 = experiment: Growth inhibition of human UACC257 cells; format: functional; method in brief: as §1
UACC-62 = experiment: Growth inhibition of human UACC62 cells; format: functional; method in brief: as §1
OVCAR-3 = experiment: Growth inhibition of human OVCAR-3 cells; format: functional; method in brief: as §2
OVCAR-4 = experiment: Growth inhibition of human OVCAR4 cells; format: functional; method in brief: as §2
OVCAR-5 = experiment: Growth inhibition of human OVCAR5 cells; format: functional; method in brief: as §2
SK-OV-3 = experiment: Growth inhibition of human SKOV3 cells; format: functional; method in brief: as §1
786-0 = experiment: Growth inhibition of human 786-0 cells; format: functional; method in brief: as §2
A498 = experiment: Growth inhibition of human A498 cells; format: functional; method in brief: as §2
ACHN = experiment: Growth inhibition of human ACHN cells; format: functional; method in brief: as §2
RXF 393 = experiment: Growth inhibition of human RXF393 cells; format: functional; method in brief: as §1
SN12C = experiment: Growth inhibition of human SN12C cells; format: functional; method in brief: as §1
[3] = read-out: pLC50 (the source's name) (converted)

Structure (SMILES): COc1cccc(/C=C/[C@H]2O[C@@H](C)[C@H](O)[C@@H]2O)c1CO [VARITRIOL]
- GI50 (UO-31): > 100 µM
- CC50 (UO-31; [3]): > 100 µM
- TGI (UO-31; read-out: pTGI): > 100 µM
- GI50 (DU-145): 1100 nM
- CC50 (DU-145; [3]): > 100 µM
- TGI (DU-145; read-out: pTGI (converted)): 2400 nM
- GI50 (MCF7): > 100 µM
- CC50 (MCF7; [3]): > 100 µM
- TGI (MCF7; read-out: pTGI): > 100 µM
- GI50 (NCI/ADR-RES): > 100 µM
- CC50 (NCI/ADR-RES; [3]): > 100 µM
- TGI (NCI/ADR-RES; read-out: pTGI): > 100 µM
- GI50 (MDA-MB-231): > 100 µM
- CC50 (MDA-MB-231; [3]): > 100 µM
- TGI (MDA-MB-231; read-out: pTGI): > 100 µM
- GI50 [1]: > 100 µM
- CC50 [1, 3]: > 100 µM
- TGI ([1]; read-out: pTGI): > 100 µM
- GI50 (MDA-N): > 100 µM
- CC50 (MDA-N; [3]): > 100 µM
- TGI (MDA-N; read-out: pTGI): > 100 µM
- GI50 (BT-549): > 100 µM
- CC50 (BT-549; [3]): > 100 µM
- TGI (BT-549; read-out: pTGI): > 100 µM
- Activity (Enterococcus faecalis): inactive
- Activity (Bacillus subtilis): inactive
- Activity (Proteus sp.): inactive
- GI50 (HL-60(TB)): 25.1 µM
- CC50 (HL-60(TB); [3]): > 100 µM
- TGI (HL-60(TB); read-out: pTGI): > 100 µM
- GI50 (K562): > 100 µM
- CC50 (K562; [3]): > 100 µM
- TGI (K562; read-out: pTGI): > 100 µM
- GI50 (MOLT-4): > 100 µM
- CC50 (MOLT-4; [3]): > 100 µM
- TGI (MOLT-4; read-out: pTGI): > 100 µM
- GI50 [2]: > 100 µM
- CC50 [2, 3]: > 100 µM
- TGI ([2]; read-out: pTGI): > 100 µM
- GI50 (SR): > 100 µM
- CC50 (SR; [3]): > 100 µM
- TGI (SR; read-out: pTGI): > 100 µM
- GI50 (EKVX): > 100 µM
- CC50 (EKVX; [3]): > 100 µM
- TGI (EKVX; read-out: pTGI): > 100 µM
- GI50 (NCI-H23): > 100 µM
- CC50 (NCI-H23; [3]): > 100 µM
- TGI (NCI-H23; read-out: pTGI): > 100 µM
- GI50 (NCI-H322M): > 100 µM
- CC50 (NCI-H322M; [3]): > 100 µM
- TGI (NCI-H322M; read-out: pTGI): > 100 µM
- GI50 (COLO 205): 95.5 µM
- CC50 (COLO 205; [3]): > 100 µM
- TGI (COLO 205; read-out: pTGI): > 100 µM
- GI50 (HCT-116): > 100 µM
- CC50 (HCT-116; [3]): > 100 µM
- TGI (HCT-116; read-out: pTGI): > 100 µM
- GI50 (KM12): > 100 µM
- CC50 (KM12; [3]): > 100 µM
- TGI (KM12; read-out: pTGI): > 100 µM
- GI50 (SW-620): > 100 µM
- CC50 (SW-620; [3]): > 100 µM
- TGI (SW-620; read-out: pTGI): > 100 µM
- GI50 (SF-268): > 100 µM
- CC50 (SF-268; [3]): > 100 µM
- TGI (SF-268; read-out: pTGI): > 100 µM
- GI50 (SF-295): > 100 µM
- CC50 (SF-295; [3]): > 100 µM
- TGI (SF-295; read-out: pTGI): > 100 µM
- GI50 (SNB-19): 91.2 µM
- CC50 (SNB-19; [3]): > 100 µM
- TGI (SNB-19; read-out: pTGI): > 100 µM
- GI50 (U-251): > 100 µM
- CC50 (U-251; [3]): > 100 µM
- TGI (U-251; read-out: pTGI): > 100 µM
- GI50 (LOX IMVI): > 100 µM
- CC50 (LOX IMVI; [3]): > 100 µM
- TGI (LOX IMVI; read-out: pTGI): > 100 µM
- GI50 (M14): > 100 µM
- CC50 (M14; [3]): > 100 µM
- TGI (M14; read-out: pTGI): > 100 µM
- GI50 (Malme-3M): > 100 µM
- CC50 (Malme-3M; [3]): > 100 µM
- TGI (Malme-3M; read-out: pTGI): > 100 µM
- GI50 (SK-MEL-28): > 100 µM
- CC50 (SK-MEL-28; [3]): > 100 µM
- TGI (SK-MEL-28; read-out: pTGI): > 100 µM
- GI50 (UACC-257): > 100 µM
- CC50 (UACC-257; [3]): > 100 µM
- TGI (UACC-257; read-out: pTGI): > 100 µM
- GI50 (UACC-62): > 100 µM
- CC50 (UACC-62; [3]): > 100 µM
- TGI (UACC-62; read-out: pTGI): > 100 µM
- GI50 (OVCAR-3): > 100 µM
- CC50 (OVCAR-3; [3]): > 100 µM
- TGI (OVCAR-3; read-out: pTGI): > 100 µM
- GI50 (OVCAR-4): > 100 µM
- CC50 (OVCAR-4; [3]): > 100 µM
- TGI (OVCAR-4; read-out: pTGI): > 100 µM
- GI50 (OVCAR-5): 67.6 µM
- CC50 (OVCAR-5; [3]): > 100 µM
- TGI (OVCAR-5; read-out: pTGI): > 100 µM
- GI50 (SK-OV-3): > 100 µM
- CC50 (SK-OV-3; [3]): > 100 µM
- TGI (SK-OV-3; read-out: pTGI): > 100 µM
- GI50 (786-0): > 100 µM
- CC50 (786-0; [3]): > 100 µM
- TGI (786-0; read-out: pTGI): > 100 µM
- GI50 (A498): > 100 µM
- CC50 (A498; [3]): > 100 µM
- TGI (A498; read-out: pTGI): > 100 µM
- GI50 (ACHN): > 100 µM
- CC50 (ACHN; [3]): > 100 µM
- TGI (ACHN; read-out: pTGI): > 100 µM
- GI50 (RXF 393): 162 nM
- CC50 (RXF 393; [3]): > 100 µM
- TGI (RXF 393; read-out: pTGI (converted)): 933 nM
- GI50 (SN12C): > 100 µM
- CC50 (SN12C; [3]): > 100 µM
- TGI (SN12C; read-out: pTGI): > 100 µM
